# Shown are actives, neighbours in structure and some others; about 3.8% of the full set was active somewhere.
# NPY-Y1 PAM-ag – human NPY-Y1 potentiation or agonism, primary screen; P25929; NPY-Y1 expressing cells, potentiator/agonist activation; activation, % at 3.6 µM; 220,000 compounds, 0.37% hits; AID 1304; in the data active means activation above about 33%, passing the limit was not always enough;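 further: cells stimulated with NPY at EC10 then isoproterenol at EC100; 0% = low agonist plus stimulus and 100% = saturating agonist plus stimulus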
# Target sequence (P25929 whole entry, looked up): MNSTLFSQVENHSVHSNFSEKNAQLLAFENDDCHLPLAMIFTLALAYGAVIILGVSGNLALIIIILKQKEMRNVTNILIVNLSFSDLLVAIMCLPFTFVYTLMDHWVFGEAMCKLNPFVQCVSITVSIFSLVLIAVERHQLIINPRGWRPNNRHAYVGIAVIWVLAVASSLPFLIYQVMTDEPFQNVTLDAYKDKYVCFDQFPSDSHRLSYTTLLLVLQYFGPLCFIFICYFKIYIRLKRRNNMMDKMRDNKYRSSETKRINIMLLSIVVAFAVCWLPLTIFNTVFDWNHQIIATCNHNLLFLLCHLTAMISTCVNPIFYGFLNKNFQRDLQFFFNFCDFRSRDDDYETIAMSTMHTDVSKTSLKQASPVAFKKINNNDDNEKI
# NPY-Y1 antag – NPY-Y1 (human) receptor antagonism. P25929. HEK293-CNG Y1 cells, membrane potential fluorescence; NPY at EC95, then isoproterenol. inhibition, % at 3.6 µM. 200,000 compounds, 1% hits;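 active means inhibition above the campaign mean inhibition of all tested compounds plus 3 SD, cut at about 20% in these data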;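 further: 0% = DMSO wells given NPY plus isoproterenol and 100% = isoproterenol alone without NPY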
#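 Assay system: HEK293 Y1/CNG channel cell line; Doses: single compound dose of 3.6 µM, 0.4% DMSO; Timing: dye 3 h, compound 60 min room temperature, stimulation 45 min; Technique: Membrane-potential fluorescent dye readout; Measure: % inhibition of NPY effect.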
# INS promoter inh – TRM-6 insulin promoter activity inhibition; TRM-6 cells, insulin promoter-eGFP reporter, imaging; reporter expression induced with tamoxifen; inhibition, % at 2 µM; 130,000 compounds, 0.9% hits;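 active means inhibition above the mean plus 3 SD, with well images judged a real hit on visual review, cut at about 60% in these data, passing the limit was not always enough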
# RAM network inh – yeast RAM network inhibition | S. cerevisiae dse1pr::URA3 reporter, 5-FOA growth OD615, 2 d; analog-sensitive cbk1-as2 kinase mutant strain | inhibition, % at 50 µM | 190,000 compounds, 1.8% hits;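 active means inhibition above a set limit, 3 SD over mean compound inhibition, cut at about 8.4% in these data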;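 further: 0% = DMSO-only wells with no growth and 100% = 10 µM 1-NA-PP1 full growth; inhibition rescues growth on 5-FOA so higher OD means more RAM inhibition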
# NPY2 pot ag – potentiators or agonists of human neuropeptide Y receptor Y2; 220,000 compounds, 0.45% hits; P49146; cells expressing NPY-Y2, potentiator/agonist read-out; activation, % at 3.6 µM; in the data active means activation above about 27%;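 further: cells stimulated with NPY near EC25 plus isoproterenol at EC100; 0% = vehicle plus submaximal agonist and 100% = vehicle plus saturating agonist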
# NPY-Y2 antag – antagonists of human neuropeptide Y receptor Y2 | P49146 | AID 793 | inhibition, % at 2.7 µM | 140,000 compounds, 0.99% hits | NPY-Y2 expressing cells, antagonist mode; in the data active means inhibition above about 17%;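 further: 0% = vehicle with agonist challenge and 100% = reference antagonist with challenge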
# RAM efflux-def – restores 5-FOA growth of efflux-deficient yeast; shares compounds with RAM network inh; S. cerevisiae efflux-deficient reporter strain, 5-FOA growth OD615, 2 days; max inhibition, %; 1,200 tested, under 10 active; call rule not given here;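 further: plate controls were vehicle for no effect and reference inhibitor for full effect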
# The depositor's hits bear a star; i = inactive; nt = no result given.
SMILES,NPY-Y1 PAM-ag,NPY-Y1 antag,INS promoter inh,RAM network inh,NPY2 pot ag,NPY-Y2 antag,RAM efflux-def
Cc1ccc(NC(=O)COc2ccc(CCO)cc2-n2nc3ccccc3n2)cc1C,-25.1,5.7,6.7,11.8*,-6.3,2.2,8.4
COc1ccc(-n2nc(C(=O)Nc3ccc(OC)c(OC)c3)c3c4ccccc4n(C)c3c2=O)cc1,8.6,5.2,i,12.6*,-4.9,6.4,4.6
C=CCN(c1ccccc1C(=O)O)S(=O)(=O)c1ccc(C)cc1,3.0,3.1,-63.0,1.4,5.1,nt,nt
Cc1c(NC2=C(Cl)C(=O)N(c3ccccc3Cl)C2=O)c(=O)n(-c2ccccc2)n1C,-0.6,2.3,-81.2,3.6,8.1,3.6,nt
CC1=C(C(=O)N(C)C)C(c2ccc(N3CCOCC3)cc2)NC(=O)N1 (stereo not given),-2.4,-2.8,21.4,1.9,7.5,nt,nt
CCCCCOC(=O)C1C(c2ccccc2)C(C(=O)O)C1c1ccccc1 (stereo not given),-13.2,7.3,-114.3,14.6*,-2.6,7.3,2.7
Cn1c(C(O)C(O)c2ccccc2)nc2ccccc21 (stereo not given),9.2,-4.9,nt,3.5,5.9,nt,nt
CCOC(=O)c1c(-c2ccc(C)o2)csc1NC(=O)CSc1nncs1,-25.7,-0.4,15.2,11.8*,-12.4,5.2,1.4
CCOC(=O)c1oc2ccc(Br)cc2c1CSc1nnc(C)s1,-17.3,7.4,nt,17.4*,-0.9,2.2,2.0
Cc1ccc(-c2csc3nc4c5ccccc5c(NCCCN5CCOCC5)nn4c(=O)c23)cc1,-4.6,-5.8,nt,-1.3,7.0,nt,nt
CCCCc1ccc(-c2csc(/C(C#N)=C\c3ccc(C)o3)n2)cc1,-21.3,12.7,33.3,13.8*,-2.8,1.6,6.2
O=C(CCc1nnc(-c2ccsc2)o1)N1CCc2c(Cl)cccc2C1,-8.4,14.2,-60.0,0.7,-8.0,nt,nt
Fc1ccc(N/N=C/c2ccc(N3CCOCC3)cc2)c(F)c1,-8.5,-4.0,nt,2.5,-1.5,nt,nt
c1ccc2nc(-c3nc4ccccc4[nH]3)ccc2c1,-6.5,2.4,32.3,0.9,-19.9,5.9,nt
COc1cc(C(=O)NCC(=O)N/N=C(/C)c2cccs2)cc(OC)c1OC,-11.4,-1.6,37.8,-1.3,14.9,-0.1,nt
Cc1ccc(-n2c3nc(=O)[nH]c(=O)c-3cc3c(C)nn(-c4ccccc4)c32)c(C)c1,6.5,2.4,-26.7,4.7,-4.5,-0.8,nt
COC(=O)c1scc(C)c1N/N=C(\C)c1ccc(F)cc1F,-1.2,1.3,-20.0,12.8*,-1.8,4.2,4.9
CCN(CC)S(=O)(=O)c1cccc(-c2nnc(SCCCC(=O)c3ccc(F)cc3)o2)c1,-17.5,8.3,nt,13.1*,-3.0,9.0,3.1
Cc1ccc(C(=O)C(OC(=O)CCC(=O)Nc2cccc(C)c2)c2ccccc2)cc1 (stereo not given),13.8,0.8,-13.3,12.9*,0.0,2.4,4.3
CCOC(=O)c1c(-c2cccs2)csc1NC(=O)COC(=O)c1c(C)noc1C,-54.5,7.6,nt,11.5*,-17.7,10.9,2.4
CN(C)S(=O)(=O)c1cc(NC(=O)COC(=O)Cc2ccc(Br)cc2)ccc1Cl,-21.5,-3.4,0.0,11.8*,-3.6,0.3,1.3
CCOc1ccccc1C1C2CCCCC2(O)CCN1C(=O)c1cccs1 (stereo not given),-10.2,3.4,nt,0.2,4.8,3.5,nt
COCCOC(=O)c1c(C)oc2ccc(OC(=O)c3c(OC)cccc3OC)cc12,-5.9,-1.5,nt,12.4*,12.4,6.6,1.2
CCOC(=O)c1sc(NC(=O)c2ccccc2C(=O)O)c(C(=O)OCC)c1C,-11.6,nt,nt,nt,18.0,nt,nt
COC(=O)CSc1nnc(-c2ccc(OC)c(OC)c2)o1,13.2,-0.5,nt,1.4,6.0,nt,nt
SMILES,NPY-Y1 PAM-ag,NPY-Y1 antag,INS promoter inh,RAM network inh,NPY2 pot ag,NPY-Y2 antag,RAM efflux-def
C/C(=N\Nc1nc2c(s1)CCCC2)c1ccc(Cl)cc1,17.4,18.2,nt,12.6*,5.1,6.5,1.4
CCOC(=O)c1sc(-c2ccccc2)cc1NC(=O)c1ccc(S(=O)(=O)N(CCOC)CCOC)cc1,23.1,-4.4,nt,18.2*,-15.7,2.5,3.4
CN(C)C(=S)NC(C)(C)C,-8.1,nt,nt,nt,9.4,nt,nt
Cc1ncsc1C(=O)O,4.5,3.5,0.0,0.4,10.9,nt,nt
O=C(/C=C/c1ccccc1)n1cnnc1SC/C=C/c1ccccc1,-9.6,5.1,-7.1,11.7*,-11.8,5.8,7.9
CCCc1ccc(/C=C2\C(=O)c3ccccc3C(O)=C2C(=O)OCC)cc1,-19.4,5.5,-3.6,11.5*,-6.0,1.7,3.6
COc1ccc(C(=O)Nc2cc(OC)c(Cl)cc2OC)cc1,-14.2,2.7,-18.2,11.4*,-4.8,nt,2.8
CCCC(c1nnnn1Cc1ccco1)N1CCN(c2cc(Cl)ccc2C)CC1 (stereo not given),4.0,28.7*,nt,21.4*,-1.8,27.3*,1.7
C=CCSc1nc2ccccc2c2nc(-c3ccccc3)nn12,-20.9,3.6,-5.1,13.0*,-19.1,-1.7,2.5
CC(C)=C1C2C=CC1C(C(=O)Nc1cc(C)ccc1C)C2C(=O)O (stereo not given),15.2,0.3,-128.1,0.8,0.6,7.3,nt
CCOC(=O)c1ccc(Oc2nc(N(C)C)nc(N3CCOCC3)n2)cc1,-10.9,12.7,nt,-1.4,-3.5,nt,nt
O=S(=O)(c1ccc(-c2ccon2)s1)N1CCN(c2ccncc2)CC1,4.8,nt,nt,nt,-18.6,nt,nt
CN(C)C(=O)c1cc([N+](=O)[O-])ccc1O,-4.3,-3.0,nt,2.2,-10.7,nt,nt
Cc1cccc(NC(=O)NNC(=O)COc2ccc(Cl)cc2)c1,-10.6,6.1,nt,5.1,-12.6,nt,nt
CC(C)C(=O)N1CCN(c2ccc(NC(=O)COc3ccccc3[N+](=O)[O-])cc2)CC1,-14.1,3.0,nt,2.3,-6.2,nt,nt
COc1cccc(NC(=O)CN2C(=O)NC(C)(CC(C)C)C2=O)c1 (stereo not given),9.8,-4.9,-2.4,1.4,0.8,nt,nt
COc1ccc(C(C(=O)Nc2ccc(F)cc2)N(C(=O)Cn2nnc3ccccc32)C2CC2)cc1 (stereo not given),-27.4,-0.4,-87.5,7.4,-6.3,-1.6,nt
O=C(COC(=O)Cc1n[nH]c(=O)c2ccccc12)Nc1cccc(C(F)(F)F)c1,-12.2,-2.1,nt,5.0,-1.2,nt,nt
CCN(CC)S(=O)(=O)c1cccc(-c2nnc(SCc3nc4ccccc4s3)o2)c1,-11.6,7.4,86.7*,15.3*,6.0,13.7,2.5
CON/C=C(\C=Nc1ccc(C(F)(F)F)cc1)c1ncc(C(F)(F)F)cc1Cl,9.5,4.9,-33.3,13.3*,13.9,1.5,1.9
CCCC(=O)c1ccc(O)cc1O,5.4,nt,nt,nt,-3.8,nt,nt
O=C(CC1SC(=Nc2ccc(OC(F)F)cc2)N(CCC2=CCCCC2)C1=O)Nc1ccccc1F (stereo not given),-0.2,0.7,10.3,11.5*,-13.7,0.4,1.8

# Bioassay records deposited in PubChem BioAssay by several laboratories.
